The source of these data is publication PMC10772668 (Clinical and Translational Science, 2023).

The structures appear in SMILES notation.

As a reminder, the Vd/F is the volume of distribution divided by bioavailability. One may read the IC50 as the concentration that inhibits the measured activity by half. Read a low IC50 as greater potency in that assay.

In series [1] the target is T1, RIPK1 (Homo sapiens, UniProt Q13546).
T1 sequence (Q13546 1-671): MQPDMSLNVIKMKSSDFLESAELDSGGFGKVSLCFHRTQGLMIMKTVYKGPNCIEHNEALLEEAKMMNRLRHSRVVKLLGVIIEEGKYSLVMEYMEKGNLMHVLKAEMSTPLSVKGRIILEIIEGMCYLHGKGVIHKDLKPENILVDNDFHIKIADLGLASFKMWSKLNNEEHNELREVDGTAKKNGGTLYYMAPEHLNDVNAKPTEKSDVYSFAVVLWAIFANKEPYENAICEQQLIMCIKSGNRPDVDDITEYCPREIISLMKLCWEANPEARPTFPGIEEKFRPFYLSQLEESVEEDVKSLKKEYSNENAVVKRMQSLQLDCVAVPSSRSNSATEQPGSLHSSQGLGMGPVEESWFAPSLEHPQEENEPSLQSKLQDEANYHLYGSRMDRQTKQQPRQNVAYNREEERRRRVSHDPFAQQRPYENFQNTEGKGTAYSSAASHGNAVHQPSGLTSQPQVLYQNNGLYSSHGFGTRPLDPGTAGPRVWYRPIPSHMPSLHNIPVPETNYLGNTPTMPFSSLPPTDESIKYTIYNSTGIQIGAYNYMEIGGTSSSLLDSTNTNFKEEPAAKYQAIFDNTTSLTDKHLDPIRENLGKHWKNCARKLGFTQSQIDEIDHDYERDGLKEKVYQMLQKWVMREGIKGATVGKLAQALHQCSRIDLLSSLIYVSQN
Briefly: pS166‐RIPK1 inhibition in PBMC lysates, SAD. Type of series: in vivo. Particulars: SAD all dose groups, from 1 h to at least 5 h postdose. An outline of the steps:
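After a single fasted oral dose or placebo, blood was collected predose, at 1, 3, 5 and 8 h on day 1, and at 24 h. PBMCs were isolated and autophosphorylated RIPK1 (pS166) quantified in lysates. Percent change from baseline was summarised descriptively as median (Q1–Q3) by dose group and timepoint.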

Series [2] in a line: Plasma PK, PK‐CSF. Type of series: in vivo, human. Particulars: for CL/F, geometric mean (%CV): after breakfast; for Vd/F: both, human, plasma, oral. An outline of the steps: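 Open‑label part: single oral 10 or 40 mg dose given about 30 min after breakfast. Plasma was collected predose and at 10 postdose times, one of them coinciding with lumbar‑puncture CSF sampling. Drug was quantified by validated HPLC‑MS (LLOQ 1 ng/mL). CL/F and Vz/F were derived from plasma concentration‑time data and summarised per dose group.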

Series [3] has as its target T1, RIPK1. Kind of series: In vitro inhibition of RIPK1 activity in iPSC‐derived microglia. Type of series: cell-based.
The target of series [4] is T1, RIPK1. Kind of series: pS166‐RIPK1 inhibition in PBMC lysates, MAD. The format is in vivo. As to conditions: MAD all dose groups. In a few lines: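 Blood was drawn predose on day −1 or 1, on day 7, on day 14 predose and 1, 3, 5 and 8 h postdose, and once on days 15 and 16. Subjects received 14‑day oral q.d./b.i.d. dosing or placebo. PBMCs were isolated and pS166‑RIPK1 measured in lysates. Percent change from baseline was summarised as median (Q1–Q3) per dose group and time.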

Series [5] deals with CYP3A4. Briefly: Plasma 4β‐hydroxycholesterol day 14/day 1 ratio. Type of series: in vivo, human. As to conditions: repeated doses up to 20 mg b.i.d. An outline of the steps: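 MAD healthy adults received oral capsules (10 or 20 mg q.d., 15 or 20 mg b.i.d.; fasted) or placebo for 14 days. Plasma 4β‑hydroxycholesterol was measured predose on day 1 and day 14, and day 14/day 1 ratios were calculated. Geometric mean of the log‑transformed ratio with 90% CI was obtained by analysis of covariance, per dose group and overall.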

As for `CC(C)(C(=O)N1CCOc2c(C#N)cncc2C1)C(F)F` [SAR443820], the “Median pS166‐RIPK1 inhibition in PBMC lysates” value in series [1] is “greater than 80%”. The “CL/F, geometric mean (%CV)” value in series [2] (PK‐CSF 10 mg single dose) is reported as 7.27 (29.7) L/h; in series [2] (PK‐CSF 40 mg single dose), 8.43 (34.2) L/h. Besides, the Vd/F in series [2] (10 mg) amounted to 83.6 L; in series [2] (40 mg), 97.7 L. Further, the “Food effect on absorption” value in series [2] (capsule in fed conditions vs fasted) is recorded as “no evidence that the extent of absorption was impacted by food”. For the same compound, the IC50 in series [3] stood at 1.6 nM. Also, the “pS166‐RIPK1 inhibition in PBMC lysates” value in series [4] (48 h post last dosing) was “less inhibition of RIPK1 phosphorylation”; in series [4] (day 14, up to 24 h post last morning dosing) it was “greater than 80%”. Moreover, the “Potential for CYP3A4 induction” value in series [5] was “no potential for CYP3A4 induction”.
